ChEMBL document CHEMBL1126792, “Structure-activity relationships of beta-D-(2S,5R)- and alpha-D-(2S,5S)-1,3-oxathiolanyl nucleosides as potential anti-HIV agents” (J Med Chem, 1993)

Tests used:
[1] = tested on: Human immunodeficiency virus 1; assay: Concentration required for antiviral activity in PBMC (human peripheral blood mononuclear cells) infected with HIV-1 strain LAV; format: functional, organism-based
In short: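 Human PBM cells infected with HIV-1 strain LAV. EC50 is the concentration giving 50% inhibition of virus production, measured as reverse transcriptase (RT) levels in culture supernatant. Values are the mean of triplicates, calculated by the median method.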

[2] = tested on: Vero; assay: Inhibition of cell growth in vero cells; format: functional, cell-based; conditions: Chlorocebus sabaeus
In short: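 Vero cell cytotoxicity assay; IC50 = concentration giving 50% inhibition of cell growth; mean of triplicate values, calculated by the median method.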

[3] = tested on: Human immunodeficiency virus 1; assay: Inhibition of cell growth against HIV-1 infected PBM (Human peripheral blood mononuclear) cells; format: functional, organism-based
In short: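 Growth of human PBM cells measured in cytotoxicity assay; IC50 = concentration giving 50% inhibition of cell growth; mean of triplicate values, calculated by the median method.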

[4] = Human immunodeficiency virus 1, PBMC

Row | SMILES | EC50 [1, 4] [nM] | IC50 [2] [µM] | IC50 [3] [µM] | EC50 ([1]; pbmc) [nM]
1 | Cc1cn([C@H]2CS[C@@H](CO)O2)c(=O)nc1N | 172 | > 100 | > 100 | 
2 | O=c1[nH]c(=O)n([C@H]2CS[C@@H](CO)O2)cc1F | 6300 | > 100 | > 100 | 
3 | Nc1nc(=O)n([C@H]2CS[C@@H](CO)O2)cc1Br | 12 | > 100 | > 100 | 
4 | Nc1nc(=O)n([C@@H]2CS[C@@H](CO)O2)cc1F | 77500 | > 100 | > 100 | 
5 | Nc1nc(=O)n([C@H]2CS[C@@H](CO)O2)cc1F | 380 | > 100 | > 100 | 
6 | Cc1cn([C@@H]2CS[C@@H](CO)O2)c(=O)nc1N | > 100000 | > 100 | > 100 | 
7 | Nc1ncnc2c1ncn2[C@@H]1CS[C@@H](CO)O1 | 11900 | > 100 | > 100 | 
8 | OC[C@H]1O[C@H](n2cnc3c(O)ncnc32)CS1 | > 100000 | > 100 | > 100 | 
9 | Cc1cn([C@H]2CS[C@@H](CO)O2)c(=O)[nH]c1=O | 11600 | > 100 | > 100 | 
10 | Nc1ccn([C@@H]2CS[C@H](CO)O2)c(=O)n1 [LAMIVUDINE] |  | > 100 | > 100 | 1.8
11 | O=c1[nH]c(=O)n([C@@H]2CS[C@@H](CO)O2)cc1Br | > 100000 | > 100 | > 100 | 
12 | OC[C@H]1O[C@@H](n2cnc3c(O)ncnc32)CS1 | 50 | > 100 | > 100 | 
13 | O=c1[nH]c(=O)n([C@H]2CS[C@@H](CO)O2)cc1I | 29300 | > 100 | > 100 | 
14 | O=c1[nH]c(=O)n([C@H]2CS[C@@H](CO)O2)cc1Cl | 30400 | > 100 | > 100 | 
15 | Cc1cn([C@@H]2CS[C@@H](CO)O2)c(=O)[nH]c1=O | > 100000 | > 100 | > 100 | 
16 | Nc1nc(F)nc2c1ncn2[C@H]1CS[C@@H](CO)O1 | 2800 | 5.6 | > 100 | 
17 | CNc1ncnc2c1ncn2[C@@H]1CS[C@@H](CO)O1 | 11700 | > 100 | > 100 | 
18 | Nc1nc(F)nc2c1ncn2[C@@H]1CS[C@@H](CO)O1 | 61900 | 45.4 | > 100 | 
19 | Nc1nc2c(ncn2[C@H]2CO[C@@H](CO)O2)c(=O)[nH]1 | 30 |  |  | 
20 | Nc1nc(=O)n([C@@H]2CS[C@@H](CO)O2)cc1Cl | > 100000 | 31.2 | > 100 | 

Row | SMILES | EC50 [1, 4] [nM] | IC50 [2] [µM] | IC50 [3] [µM] | EC50 ([1]; pbmc) [nM]
21 | Nc1nc(=O)n([C@@H]2CS[C@@H](CO)O2)cc1Br | > 100000 | > 100 | > 100 | 
22 | O=c1[nH]c(=O)n([C@H]2CS[C@@H](CO)O2)cc1Br | > 100000 | > 100 | > 100 | 
23 | Nc1nc(Cl)c2ncn([C@H]3CS[C@@H](CO)O3)c2n1 (racemic) | 520 | > 100 | > 100 | 
24 | Nc1ccn([C@@H]2CS[C@@H](CO)O2)c(=O)n1 | > 100000 | > 100 | > 100 | 
25 | Nc1nc(=O)n([C@H]2CS[C@@H](CO)O2)cc1Cl | 280 | > 100 | > 100 | 
26 | Nc1ccn([C@H]2CO[C@@H](CO)O2)c(=O)n1 | 16 |  |  | 
27 | Nc1nc(O)c2ncn([C@H]3CS[C@@H](CO)O3)c2n1 | 830 | > 100 | > 100 | 
28 | Nc1ncnc2c1ncn2[C@H]1CS[C@@H](CO)O1 | 280 | > 100 | > 100 | 
29 | Nc1nc(=O)n([C@@H]2CS[C@@H](CO)O2)cc1I | 280 | > 100 | > 100 | 
30 | Nc1nc(Cl)c2ncn([C@@H]3CS[C@@H](CO)O3)c2n1 | 5600 | > 100 | > 100 | 
31 | CNc1ncnc2c1ncn2[C@H]1CS[C@@H](CO)O1 | 1100 | > 100 | > 100 | 
32 | O=c1[nH]c(=O)n([C@@H]2CS[C@@H](CO)O2)cc1Cl | > 100000 | > 100 | > 100 | 
33 | Nc1nc(=O)n([C@H]2CS[C@@H](CO)O2)cc1I | 1900 | > 100 | > 100 | 
34 | OC[C@H]1O[C@@H](n2cnc3c(Cl)ncnc32)CS1 | 480 | 46.5 | > 100 | 
35 | O=c1ccn([C@H]2CS[C@@H](CO)O2)c(=O)[nH]1 | 94700 | > 100 | > 100 | 
36 | OC[C@H]1O[C@H](n2cnc3c(Cl)ncnc32)CS1 | 2700 | 86.1 | > 100 | 
37 | Cc1cn([C@H]2C[C@H](N=[N+]=[N-])[C@@H](CO)O2)c(=O)[nH]c1=O [ZIDOVUDINE] | 4 | > 100 | > 100 | 
38 | Nc1nc(O)c2ncn([C@@H]3CS[C@@H](CO)O3)c2n1 | 7620 | 63.6 | > 100 | 
39 | O=c1[nH]c(=O)n([C@@H]2CS[C@@H](CO)O2)cc1I | 112000 | > 100 | > 100 | 
